Measurements: ChEMBL document CHEMBL5678806, “NMS-P937, an orally available, specific small-molecule polo-like kinase 1 inhibitor with antitumor activity in solid and hematologic malignancies” (Mol Cancer Ther, 2012)
The source made the active and inactive calls. The calls are words filed in the database; no cut-off is given here.

Assays:
[1] = biological target: RAC-alpha serine/threonine-protein kinase (Homo sapiens, UniProt P31749); test: Inhibition of N-terminal His6 tagged recombinant full-length human PKBalpha expressed in baculovirus infected Sf21 cells assessed as residual activity at 1 uM relative to control
AU565 = test: Antiproliferative activity against human AU565 cells assessed as inhibition of cell growth incubated for 72 hrs by cell-titer glo assay; assay type: functional, cell-based; conditions: AU565, 72 h
In short: (§1)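 Cells seeded 10,000–30,000/cm² (adherent) or 100,000/mL (suspension) in medium with 10% fetal calf serum; after 24 h treated in duplicate with serial dilutions for 72 h. Viable cells read by CellTiter-Glo luminescence; IC50 from sigmoidal fit; at least two independent experiments.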

[2] = biological target: MAP kinase-activated protein kinase 5 (Homo sapiens) (UniProt Q8IW41); test: Inhibition of N-terminal His6-tagged recombinant human full-length PRAK expressed in baculovirus infected Sf21 cells assessed as residual activity at 1 uM relative to control
LS180 = test: Antiproliferative activity against human LS180 cells assessed as inhibition of cell growth incubated for 72 hrs by cell-titer glo assay; assay type: functional, cell-based; conditions: LS180, 72 h
In short: (§2)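 Cells seeded at 10,000–30,000/cm² (adherent) or 100,000/mL (nonadherent) in medium with 10% fetal calf serum; after 24 h, treated in duplicate with serial dilutions for 72 h. Viable cell number read by CellTiter-Glo luminescence; IC50 from sigmoidal fit; at least two independent experiments.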

HT-29 = test: Antiproliferative activity against human HT-29 cells assessed as inhibition of colony formation at <= 8 nmol/L incubated for 72 hrs and measured after 18 days by crystal violet staining based analysis; assay type: functional, cell-based
In short: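 HT29 colon adenocarcinoma cells exposed to a range of concentrations for 72 h, then compound removed and cells replated and grown 18 days in compound-free medium; colony formation scored.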

[3] = Antitumor activity against human Acute myeloid leukemic cell xenografted in nu/nu mouse assessed as increase in median survival time at 120 mg/kg, po administered for 2 days and measured after 10 days (reference value: 34 days); assay type: functional, Leukemia cell; conditions: time 2 day
[4] = Half-life in male cynomolgus monkey at 5 mg/kg, iv by LC-MS analysis; assay type: ADME, organism-based, Macaca fascicularis; conditions: in vivo
[5] = biological target: Macrophage colony-stimulating factor 1 receptor (Homo sapiens) (UniProt P07333); test: Inhibition of N-terminal His6-tagged recombinant human Fms (538 to end residues) expressed in baculovirus infected Sf21 cells assessed as residual activity at 1 uM relative to control
A2780 [6] = test: Induction of cell cycle arrest in human A2780 cells assessed as accumulation of cells in G2/M phase by measuring Histone H3 phosphorylation on Ser10 incubated for 24 hrs by Western blotting analysis; assay type: functional, cell-based; conditions: dose 0.02-0.2 µmol/L
In short: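 A2780 ovarian carcinoma cells treated 24 h with a range of concentrations, with DMSO and nocodazole controls. 20 µg protein extract separated by SDS-PAGE and immunoblotted with chemiluminescent detection. Probed for total and phospho-Thr210 PLK1, phospho-Ser10 histone H3, phospho-Thr199 NPM and phospho-Tyr15 CDK1. Total NPM, tubulin and total CDK1 served as loading controls.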

U2OS = test: Induction of apoptosis in human U2OS cells assessed as colocalization of cells by measuring activation of caspase 3 incubated for 24 hrs by DRAQ 5 staining based high content imaging assay relative to control; assay type: functional
HCC 2998 = test: Antiproliferative activity against human HCC 2998 cells assessed as inhibition of cell growth incubated for 72 hrs by cell-titer glo assay; assay type: functional, cell-based; conditions: HCC 2998, 72 h; in short: as §2
[7] = biological target: NUAK family SNF1-like kinase 1 (Homo sapiens) (UniProt O60285); test: Inhibition of N-terminal 6His-tagged recombinant human ARK5 (2 to end residues) expressed in baculovirus infected Sf21 cells assessed as residual activity at 1 uM relative to control
[8] = biological target: PAS domain-containing serine/threonine-protein kinase (Homo sapiens) (UniProt Q96RG2); test: Inhibition of human PASK assessed as residual activity at 0.1 uM relative to control
[9] = Oral bioavailability in male cynomolgus monkey at 5 mg/kg by LC-MS analysis; assay type: ADME, organism-based, Macaca fascicularis; conditions: in vivo
[10] = biological target: Serine/threonine-protein kinase pim-1 (Homo sapiens, UniProt P11309); test: Inhibition of PIM1 (unknown origin) in presence of [gamma-33P]ATP
[11] = biological target: Serine/threonine-protein kinase MARK2 (Homo sapiens) (UniProt Q7KZI7); test: Inhibition of N-terminal His6-tagged recombinant full-length human PAR-1Balpha expressed in baculovirus infected Sf21 cells assessed as residual activity at 1 uM relative to control
[12] = biological target: Homeodomain-interacting protein kinase 2 (Homo sapiens) (UniProt Q9H2X6); test: Inhibition of N-terminal His6-tagged recombinant human HIPK2 (165 to 564 residues) expressed in baculovirus infected Sf21 cells assessed as residual activity at 0.1 uM relative to control
[13] = biological target: Cyclin-dependent kinase 1/cyclin B1 (Homo sapiens, UniProt P06493); test: Inhibition of CDK1/CycB (unknown origin) in presence of [gamma-33P]ATP; assay type: protein-complex assay
TK-10 = test: Antiproliferative activity against human TK-10 cells assessed as inhibition of cell growth incubated for 72 hrs by cell-titer glo assay; assay type: functional, cell-based; conditions: TK-10, 72 h
[14] = biological target: Rho-associated protein kinase 1 (Homo sapiens) (UniProt Q13464); test: Inhibition of N-terminal His6-tagged recombinant human ROCK-I (17 to 535 residues) expressed in baculovirus infected Sf21 cells assessed as residual activity at 0.1 uM relative to control
MDA-MB-453 = test: Antiproliferative activity against human MDA-MB-453 cells assessed as inhibition of cell growth incubated for 72 hrs by cell-titer glo assay; assay type: functional, cell-based; conditions: MDA-MB-453, 72 h; in short: as §2
[15] = Antiproliferative activity against human SUPM2 cells assessed as inhibition of cell growth incubated for 72 hrs by cell-titer glo assay; assay type: functional, cell-based; conditions: SUP-M2, 72 h
[16] = biological target: Tyrosine-protein kinase Lyn (Homo sapiens, UniProt P07948); test: Inhibition of LYN (unknown origin) in presence of [gamma-33P]ATP
[17] = biological target: Dual specificity mitogen-activated protein kinase kinase 7 (Homo sapiens) (UniProt O14733); test: Inhibition of N-terminal GST-tagged recombinant human MKK7beta (2 to end residues) expressed in E. coli assessed as residual activity at 0.1 uM relative to control
[18] = biological target: Casein kinase I homolog 1 (Saccharomyces cerevisiae S288c) (UniProt P23291); test: Inhibition of yeast CK1 assessed as residual activity at 0.1 uM relative to control
A2780 [19] = test: Induction of cell cycle arrest in human A2780 cells assessed as accumulation of cells at G2/M phase by measuring 4N DNA content incubated for 24 hrs by flow cytometry analysis; conditions: dose 20-200 nmol/L
HEL = test: Antiproliferative activity against human HEL cells assessed as inhibition of cell growth incubated for 72 hrs by cell-titer glo assay; assay type: functional, cell-based; in short: as §2
C-33-A = test: Antiproliferative activity against human C-33-A cells assessed as inhibition of cell growth incubated for 72 hrs by cell-titer glo assay; assay type: functional, cell-based; in short: as §1

Serine/threonine-protein kinase MARK2 (Homo sapiens), sequence (Q7KZI7 whole entry, the tested form may be a part): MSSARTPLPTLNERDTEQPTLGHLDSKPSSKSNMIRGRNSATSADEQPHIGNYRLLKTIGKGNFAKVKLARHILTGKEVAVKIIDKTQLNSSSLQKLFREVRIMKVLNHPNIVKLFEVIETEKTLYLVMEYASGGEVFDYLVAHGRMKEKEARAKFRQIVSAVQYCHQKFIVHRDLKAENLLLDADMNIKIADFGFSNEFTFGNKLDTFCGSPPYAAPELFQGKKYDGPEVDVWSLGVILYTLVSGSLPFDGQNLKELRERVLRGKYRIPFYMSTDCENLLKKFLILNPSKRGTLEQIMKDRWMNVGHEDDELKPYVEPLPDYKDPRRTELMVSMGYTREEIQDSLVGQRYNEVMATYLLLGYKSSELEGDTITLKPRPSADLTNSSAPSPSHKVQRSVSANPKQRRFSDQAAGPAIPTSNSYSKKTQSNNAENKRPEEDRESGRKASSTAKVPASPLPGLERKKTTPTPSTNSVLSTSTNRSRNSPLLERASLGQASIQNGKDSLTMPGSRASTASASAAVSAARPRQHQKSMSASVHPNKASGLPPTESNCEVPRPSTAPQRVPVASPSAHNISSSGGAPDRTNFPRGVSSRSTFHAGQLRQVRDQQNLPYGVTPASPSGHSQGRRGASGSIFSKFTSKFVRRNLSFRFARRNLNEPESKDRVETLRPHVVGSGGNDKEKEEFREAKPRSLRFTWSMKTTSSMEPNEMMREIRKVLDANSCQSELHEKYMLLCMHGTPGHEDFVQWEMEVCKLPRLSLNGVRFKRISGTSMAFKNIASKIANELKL
Dual specificity mitogen-activated protein kinase kinase 7 (Homo sapiens), sequence (O14733 whole entry): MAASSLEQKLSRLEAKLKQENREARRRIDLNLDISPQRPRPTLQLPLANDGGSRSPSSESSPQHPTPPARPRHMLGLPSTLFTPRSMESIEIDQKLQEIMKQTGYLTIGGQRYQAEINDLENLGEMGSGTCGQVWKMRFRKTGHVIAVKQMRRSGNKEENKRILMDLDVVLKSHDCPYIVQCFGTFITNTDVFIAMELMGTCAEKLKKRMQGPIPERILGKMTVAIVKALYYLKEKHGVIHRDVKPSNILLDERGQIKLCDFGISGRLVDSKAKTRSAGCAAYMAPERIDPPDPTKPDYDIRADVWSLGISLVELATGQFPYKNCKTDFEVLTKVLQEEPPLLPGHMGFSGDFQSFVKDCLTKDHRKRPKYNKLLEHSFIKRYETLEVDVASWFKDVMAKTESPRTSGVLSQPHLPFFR
NUAK family SNF1-like kinase 1 (Homo sapiens), sequence (O60285 whole entry, the tested form may be a part): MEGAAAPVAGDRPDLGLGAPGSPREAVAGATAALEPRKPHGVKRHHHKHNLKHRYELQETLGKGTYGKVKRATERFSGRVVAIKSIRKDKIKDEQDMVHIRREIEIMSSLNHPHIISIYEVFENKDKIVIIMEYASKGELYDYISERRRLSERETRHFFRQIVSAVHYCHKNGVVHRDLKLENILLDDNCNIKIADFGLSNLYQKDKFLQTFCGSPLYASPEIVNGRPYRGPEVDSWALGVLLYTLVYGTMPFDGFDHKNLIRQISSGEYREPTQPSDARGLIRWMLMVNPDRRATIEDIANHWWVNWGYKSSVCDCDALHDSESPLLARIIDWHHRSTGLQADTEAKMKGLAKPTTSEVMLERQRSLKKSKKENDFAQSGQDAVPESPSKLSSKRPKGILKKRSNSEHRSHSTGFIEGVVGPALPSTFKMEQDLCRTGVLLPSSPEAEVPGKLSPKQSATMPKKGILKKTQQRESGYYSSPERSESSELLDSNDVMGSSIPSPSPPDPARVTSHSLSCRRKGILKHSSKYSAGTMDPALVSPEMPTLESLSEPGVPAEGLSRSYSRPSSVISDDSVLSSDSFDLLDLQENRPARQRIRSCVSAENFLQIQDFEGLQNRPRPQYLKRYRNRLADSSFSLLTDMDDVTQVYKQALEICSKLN
RAC-alpha serine/threonine-protein kinase, sequence (P31749 whole entry): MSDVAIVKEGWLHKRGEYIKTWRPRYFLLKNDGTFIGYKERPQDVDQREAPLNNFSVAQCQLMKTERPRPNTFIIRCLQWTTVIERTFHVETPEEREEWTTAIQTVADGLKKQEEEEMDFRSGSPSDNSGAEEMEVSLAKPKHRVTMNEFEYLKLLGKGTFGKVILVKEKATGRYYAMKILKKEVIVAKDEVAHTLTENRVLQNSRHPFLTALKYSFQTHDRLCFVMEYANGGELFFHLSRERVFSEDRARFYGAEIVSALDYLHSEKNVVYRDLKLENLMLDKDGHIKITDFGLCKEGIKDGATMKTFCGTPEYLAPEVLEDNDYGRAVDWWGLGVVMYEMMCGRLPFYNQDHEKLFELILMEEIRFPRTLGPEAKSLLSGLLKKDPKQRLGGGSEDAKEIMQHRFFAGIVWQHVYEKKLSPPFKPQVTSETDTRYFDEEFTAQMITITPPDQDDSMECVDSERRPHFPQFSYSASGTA
Casein kinase I homolog 1 (Saccharomyces cerevisiae S288c), sequence (P23291 whole entry): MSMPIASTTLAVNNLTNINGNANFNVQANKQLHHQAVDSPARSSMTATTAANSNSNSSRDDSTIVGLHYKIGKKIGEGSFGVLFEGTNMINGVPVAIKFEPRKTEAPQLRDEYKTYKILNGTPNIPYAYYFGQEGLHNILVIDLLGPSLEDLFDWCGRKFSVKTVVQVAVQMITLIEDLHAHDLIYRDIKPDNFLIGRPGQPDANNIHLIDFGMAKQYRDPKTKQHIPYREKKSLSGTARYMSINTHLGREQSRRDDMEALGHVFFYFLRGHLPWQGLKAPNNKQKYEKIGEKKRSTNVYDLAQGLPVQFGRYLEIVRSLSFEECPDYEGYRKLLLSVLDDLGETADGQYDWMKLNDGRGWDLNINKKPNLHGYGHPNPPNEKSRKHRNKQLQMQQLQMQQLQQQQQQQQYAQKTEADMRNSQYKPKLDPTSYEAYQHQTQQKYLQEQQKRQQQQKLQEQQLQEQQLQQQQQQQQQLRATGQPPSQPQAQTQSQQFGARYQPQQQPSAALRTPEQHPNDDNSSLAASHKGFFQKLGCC
MAP kinase-activated protein kinase 5 (Homo sapiens), sequence (Q8IW41 whole entry): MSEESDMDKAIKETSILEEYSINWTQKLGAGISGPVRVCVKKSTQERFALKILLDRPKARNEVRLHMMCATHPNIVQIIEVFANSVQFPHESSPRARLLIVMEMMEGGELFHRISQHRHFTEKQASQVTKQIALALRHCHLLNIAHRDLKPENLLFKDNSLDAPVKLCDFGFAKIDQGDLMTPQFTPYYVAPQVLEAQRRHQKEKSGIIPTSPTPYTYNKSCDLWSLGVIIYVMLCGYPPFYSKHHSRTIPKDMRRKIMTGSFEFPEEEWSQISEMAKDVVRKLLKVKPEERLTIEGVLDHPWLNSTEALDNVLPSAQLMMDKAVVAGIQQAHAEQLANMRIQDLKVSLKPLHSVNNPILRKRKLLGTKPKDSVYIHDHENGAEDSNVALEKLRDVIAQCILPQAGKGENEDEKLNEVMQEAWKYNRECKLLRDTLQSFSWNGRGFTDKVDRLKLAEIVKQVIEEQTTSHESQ
PAS domain-containing serine/threonine-protein kinase (Homo sapiens), sequence (Q96RG2 whole entry, the tested form may be a part): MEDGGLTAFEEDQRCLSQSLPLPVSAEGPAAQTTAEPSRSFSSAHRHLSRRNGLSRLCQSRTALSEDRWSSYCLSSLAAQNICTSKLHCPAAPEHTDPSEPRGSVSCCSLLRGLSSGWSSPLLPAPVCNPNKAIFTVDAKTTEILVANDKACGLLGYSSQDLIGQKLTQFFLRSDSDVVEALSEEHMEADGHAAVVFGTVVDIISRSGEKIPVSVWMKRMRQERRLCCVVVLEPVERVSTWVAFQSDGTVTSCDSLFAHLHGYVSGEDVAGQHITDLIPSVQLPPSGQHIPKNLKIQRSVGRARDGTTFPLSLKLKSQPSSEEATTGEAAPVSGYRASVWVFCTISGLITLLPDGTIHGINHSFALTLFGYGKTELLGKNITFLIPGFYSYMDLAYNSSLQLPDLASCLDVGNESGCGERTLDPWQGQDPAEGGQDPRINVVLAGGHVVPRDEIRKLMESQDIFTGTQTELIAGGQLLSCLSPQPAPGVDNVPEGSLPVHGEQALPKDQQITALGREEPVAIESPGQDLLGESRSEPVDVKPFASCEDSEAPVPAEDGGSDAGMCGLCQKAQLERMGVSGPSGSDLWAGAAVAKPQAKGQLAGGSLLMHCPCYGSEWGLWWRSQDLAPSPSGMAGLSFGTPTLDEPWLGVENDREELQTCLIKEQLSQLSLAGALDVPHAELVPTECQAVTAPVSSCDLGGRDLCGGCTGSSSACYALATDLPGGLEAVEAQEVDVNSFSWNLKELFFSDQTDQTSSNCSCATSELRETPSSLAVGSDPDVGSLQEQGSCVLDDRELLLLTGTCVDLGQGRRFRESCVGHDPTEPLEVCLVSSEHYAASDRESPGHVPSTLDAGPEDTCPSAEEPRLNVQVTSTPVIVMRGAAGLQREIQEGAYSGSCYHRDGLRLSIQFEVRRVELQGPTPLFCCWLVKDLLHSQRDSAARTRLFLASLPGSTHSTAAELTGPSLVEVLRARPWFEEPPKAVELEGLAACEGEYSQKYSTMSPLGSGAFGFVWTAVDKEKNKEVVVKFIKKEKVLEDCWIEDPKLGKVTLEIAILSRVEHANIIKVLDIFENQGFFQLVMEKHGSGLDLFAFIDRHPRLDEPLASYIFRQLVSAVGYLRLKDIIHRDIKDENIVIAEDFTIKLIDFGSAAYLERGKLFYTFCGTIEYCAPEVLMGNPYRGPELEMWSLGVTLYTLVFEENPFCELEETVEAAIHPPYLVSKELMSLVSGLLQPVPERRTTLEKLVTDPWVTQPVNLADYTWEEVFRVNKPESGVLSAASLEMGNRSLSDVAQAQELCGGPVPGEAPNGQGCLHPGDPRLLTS
Serine/threonine-protein kinase pim-1, sequence (P11309 whole entry): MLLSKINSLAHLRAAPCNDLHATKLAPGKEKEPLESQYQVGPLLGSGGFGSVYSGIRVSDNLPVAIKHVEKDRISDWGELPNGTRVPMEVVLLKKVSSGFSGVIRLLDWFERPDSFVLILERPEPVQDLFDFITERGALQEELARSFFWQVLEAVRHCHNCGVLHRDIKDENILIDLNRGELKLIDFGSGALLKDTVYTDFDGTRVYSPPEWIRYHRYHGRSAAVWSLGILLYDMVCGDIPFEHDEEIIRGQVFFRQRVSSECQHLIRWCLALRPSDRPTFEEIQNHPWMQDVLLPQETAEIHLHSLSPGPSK

CN1CCN(c2ccc(OC(F)(F)F)c(Nc3ncc4c(n3)-c3c(c(C(N)=O)nn3CCO)CC4)c2)CC1 [ONVANSERTIB]
Activity [1]: 88%
IC50 (AU565): 11 nM
Activity [2]: 77%
IC50 (LS180): 192 nM
Activity (HT-29): Active
Time [3]: 50 days
half-life [4]: 5 h
Activity [5]: 90%
Activity (A2780 [6]): Dose-Dependent Effect
Activity (U2OS): 13%
IC50 (HCC 2998): 132 nM
Activity [7]: 93%
Activity [8]: 127%
F [9]: 35%
IC50 [10]: > 10000 nM
Activity [11]: 87%
Activity [12]: 118%
IC50 [13]: > 10000 nM
IC50 (TK-10): 1210 nM
Activity [14]: 145%
IC50 (MDA-MB-453): 90 nM
IC50 [15]: 43 nM
IC50 [16]: > 10000 nM
Activity [17]: 85%
Activity [18]: 42%
Activity (A2780 [19]): Dose-Dependent Effect
IC50 (HEL): 48 nM
IC50 (C-33-A): 61 nM
